MrgX1 PAM = human MrgX1 positive allosteric modulation, primary screen; MrgX1-HEK293, Fluo-4 calcium flux, FDSS; active compounds read high; B-score at 10 µM; actives 0.63% (n = 310,000); AID 588675;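 active = plate-corrected calcium response at least 3 library SD above typical, normal starting fluorescence, not activating the receptor alone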;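 note: compound read alongside a low EC10 to EC30 dose of BAM8-22 agonist; peak minus trough fluorescence over baseline measured at the second addition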
Target sequence (Q96LB2 whole entry, looked up): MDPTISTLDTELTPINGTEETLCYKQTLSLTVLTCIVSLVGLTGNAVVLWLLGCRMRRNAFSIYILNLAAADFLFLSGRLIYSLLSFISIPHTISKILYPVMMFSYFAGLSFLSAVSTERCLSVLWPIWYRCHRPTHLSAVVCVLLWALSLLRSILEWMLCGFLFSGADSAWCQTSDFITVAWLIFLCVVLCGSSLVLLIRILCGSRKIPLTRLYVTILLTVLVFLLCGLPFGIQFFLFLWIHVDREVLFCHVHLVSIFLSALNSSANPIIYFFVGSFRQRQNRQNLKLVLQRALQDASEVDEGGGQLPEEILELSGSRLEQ
MrgX1 antagonist = antagonists of human MrgX1 receptor. actives 1.3% (n = 310,000). Q96LB2. B-score at 10 µM. MRGX1-HEK293 calcium flux, Fluo-4, BAM8-22 antagonism; active compounds read low;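 active = calcium-response B-score plate-corrected more than 3 library SD below zero, starting fluorescence within 5 deviations, no agonist response on first addition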;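 note: peak minus trough fluorescence over baseline after final BAM8-22 challenge near maximal dose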
RGS4 pot = RGS4 potentiation or activation | B-score at 10 µM | actives 0.92% (n = 310,000) | HEK293 M3R/inducible RGS4, carbachol calcium flux Fluo4; active compounds read low;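 active = B-score of the integrated calcium signal more than 4 SD below the library mean, with starting fluorescence not abnormally high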;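 note: negative B-score means reduced calcium response which marks RGS4 activation or potentiation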
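test system = HEK293 cells with stable M3R and inducible RGS4 | schedule = recording 10 s baseline at 1 Hz, 100 s post-agonist | technique = Fluo4-AM (2 µM) calcium-flux fluorescence, kinetic read | measure = Agonist-evoked peak-minus-minimum fluorescence over baseline, integrated ratio, B score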
RGS4 inh = human RGS4 inhibition. B-score at 10 µM. P49798. HEK293 M3R/RGS4 inducible, Fluo-4 calcium flux; active compounds read high; triggered by carbachol at its EC20. actives 0.45% (n = 310,000);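 active = B-score, a plate-corrected calcium signal, over three deviations above library mean, with baseline fluorescence within five deviations of library mean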;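 note: RGS4 expression induced by doxycycline in cells with stable M3 receptor; B-score is computed from the integrated fluorescence ratio over baseline after carbachol; higher B-score means a larger calcium signal and so more RGS4 inhibition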
Target sequence (P49798 whole entry, looked up): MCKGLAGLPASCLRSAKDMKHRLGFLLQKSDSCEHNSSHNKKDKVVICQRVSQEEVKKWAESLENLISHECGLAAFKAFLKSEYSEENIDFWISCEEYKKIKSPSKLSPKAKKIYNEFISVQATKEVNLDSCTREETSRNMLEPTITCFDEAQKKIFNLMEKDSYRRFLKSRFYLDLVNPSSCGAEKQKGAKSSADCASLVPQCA
MrgX1 ag = agonists of human MrgX1 receptor; B-score at 10 µM; MrgX1-HEK293 cells, Fluo-4 calcium fluorescence, agonist mode; active compounds read high; actives 0.44% (n = 310,000); AID 588627;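 active = calcium response B-score plate-corrected fluorescence ratio at least 3 library SD, with starting fluorescence B-score inside 5 SD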
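Material – MrgX1-expressing HEK293 cells · Input – 15,000 cells seeded per well · Dosing – compound as first of three additions · Times – overnight seeding, then 1 h dark dye loading · Measured by – kinetic Fluo-4 NW fluorescence of intracellular calcium · Read-out – B-scored fluorescence response ratio · Benchmarks – positive and negative control wells on each plate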
MrgX1 ant reconf = human MrgX1 receptor antagonism, re-confirmation screen; shares compounds with MrgX1 antagonist; MrgX1-HEK293, BAM8-22 calcium flux, Fluo-4; active compounds read low; remaining BAM8-22 calcium response % of control (active compounds read low), % at 10 µM; actives 19% (n = 2,300); AID 602420;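 active = remaining agonist calcium response no higher than 100% minus 3 SD of agonist-only control wells, with starting fluorescence near control levels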;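 note: agonist BAM8-22 given at a near maximal EC90 to ECmax level; peak minus minimum fluorescence divided by baseline after agonist addition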
HEK293 Ca flux = counter-screen for MrgX1 antagonists: effect in parental HEK293 cells. shares compounds with MrgX1 antagonist. Fluo-4 calcium fluorescence, FDSS. fluorescence ratio F(max-min)/F0 at 10 µM. actives 2% (n = 4,000). AID 624111;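 active = duplicate-averaged calcium fluorescence ratio at least three times the standard deviation of buffer wells, a nonspecific response in parental cells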
HEK293 Ca counter = activity in parental HEK293 cells without MrgX1 | shares compounds with MrgX1 antagonist | parental HEK293 calcium flux, Fluo-4 fluorescence ratio; active compounds read high | fluorescence ratio F(max-min)/F0 at 10 µM | actives 0.4% (n = 4,000) | AID 624114;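 active = calcium fluorescence ratio, averaged over duplicates, at least 3 SD of the buffer-well ratio, meaning a nonspecific response in receptor-free cells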;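 note: untransfected parental HEK293 lacking MrgX1 used as counterscreen for MrgX1 allosteric activators; fluorescence change taken during the second addition on a kinetic imager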
HEK293 Ca cntr2 = activity in parental HEK293 cells lacking MrgX1 receptor. shares compounds with MrgX1 antagonist. actives 8.7% (n = 4,000). fluorescence ratio F(max-min)/F0 at 10 µM. Fluo-4 calcium fluorescence (FDSS); active compounds read high;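 active = calcium fluorescence ratio at least three times the spread of buffer wells, meaning a non-specific response in parental cells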
* = called active by the depositor. A selection: hits, their analogues and other compounds. The true share with any hit is near 3.5%.

O=C(CSc1nnc(CN2CCCCCC2=O)n1-c1ccccn1)NCC(F)(F)F was read as MrgX1 PAM inactive, MrgX1 antagonist -4.61*, RGS4 pot inactive, RGS4 inh inactive, MrgX1 ag inactive, MrgX1 ant reconf inactive, HEK293 Ca flux inactive, HEK293 Ca counter inactive and HEK293 Ca cntr2 inactive.
Screening CC1(C)CC(=O)N(CC(=O)O)c2ccccc2S1 returned MrgX1 PAM inactive, MrgX1 antagonist -4.53*, RGS4 pot inactive, RGS4 inh inactive, MrgX1 ag inactive, MrgX1 ant reconf inactive, HEK293 Ca flux inactive, HEK293 Ca counter inactive and HEK293 Ca cntr2 inactive.
For CC(C)Sc1nc2c(c(=O)n1C)SC(C)C2 (stereo not drawn) the results were MrgX1 PAM inactive, MrgX1 antagonist -6.94*, RGS4 pot inactive, RGS4 inh inactive, MrgX1 ag inactive, MrgX1 ant reconf inactive, HEK293 Ca flux inactive, HEK293 Ca counter inactive and HEK293 Ca cntr2 inactive.
For Clc1ccccc1Cn1nnc2c(NCC3CC3)ncnc21 the results were MrgX1 PAM inactive, MrgX1 antagonist -7.53*, RGS4 pot inactive, RGS4 inh inactive, MrgX1 ag inactive, MrgX1 ant reconf inactive, HEK293 Ca flux inactive, HEK293 Ca counter inactive and HEK293 Ca cntr2 inactive.
O=C(c1ccc(F)cc1)C1CCN(C(=O)c2ccccc2F)CC1 was read as MrgX1 PAM inactive, MrgX1 antagonist inactive, RGS4 pot inactive, RGS4 inh inactive and MrgX1 ag inactive.
For Cc1ccc(S(=O)(=O)NCCC(=O)N2CCN(S(=O)(=O)c3ccccc3)CC2)cc1C the results were MrgX1 PAM inactive, MrgX1 antagonist inactive, RGS4 pot inactive, RGS4 inh inactive and MrgX1 ag inactive.
Screening COc1cccc(-n2nnc3c(=O)n(CC(=O)N4CCC(Cc5ccccc5)CC4)cnc32)c1 returned MrgX1 PAM inactive, MrgX1 antagonist -7.53*, RGS4 pot inactive, RGS4 inh inactive, MrgX1 ag inactive, MrgX1 ant reconf inactive, HEK293 Ca flux inactive, HEK293 Ca counter inactive and HEK293 Ca cntr2 inactive.
For O=C(NCc1ccncc1)c1ccc(Br)cc1 the results were MrgX1 PAM inactive, MrgX1 antagonist inactive, RGS4 pot inactive, RGS4 inh inactive and MrgX1 ag inactive.
Cc1cccc(NC(=O)c2ccccn2)c1C was read as MrgX1 PAM inactive, MrgX1 antagonist inactive, RGS4 pot inactive, RGS4 inh inactive and MrgX1 ag inactive.
`CCN(CC(=O)Nc1ccc2c(c1)OCCO2)c1nc(-c2cccnc2)nc2ccccc12` gave MrgX1 PAM inactive, MrgX1 antagonist -10.8*, RGS4 pot inactive, RGS4 inh inactive, MrgX1 ag inactive, MrgX1 ant reconf inactive, HEK293 Ca flux inactive, HEK293 Ca counter inactive and HEK293 Ca cntr2 inactive.
Screening NC(=O)CSC1=N/C(=C\c2ccco2)C(=O)N1c1ccc(OC(F)F)cc1 returned MrgX1 PAM inactive, MrgX1 antagonist inactive, RGS4 pot inactive, RGS4 inh inactive and MrgX1 ag inactive.
`CC(=O)N1c2ccc(S(=O)(=O)NCC3CCC(C(=O)NCc4ccccc4)CC3)cc2CC1C` (stereo not drawn) gave MrgX1 PAM inactive, MrgX1 antagonist inactive, RGS4 pot inactive, RGS4 inh inactive and MrgX1 ag inactive.
COc1ccccc1C(=O)OCC(=O)Nc1ccc(Cl)cn1 was read as MrgX1 PAM inactive, MrgX1 antagonist inactive, RGS4 pot inactive, RGS4 inh inactive and MrgX1 ag inactive.
Screening Cc1ccc(-c2csc(NC(=O)c3ccc4c(=O)n5c(nc4c3)CCCCC5)n2)cc1 returned MrgX1 PAM inactive, MrgX1 antagonist -5.46*, RGS4 pot inactive, RGS4 inh inactive, MrgX1 ag inactive, MrgX1 ant reconf 70.8%*, HEK293 Ca flux inactive, HEK293 Ca counter inactive and HEK293 Ca cntr2 inactive.
O=C(COC(=O)c1cnccn1)Nc1ncc(Cl)cc1Cl was read as MrgX1 PAM inactive, MrgX1 antagonist inactive, RGS4 pot inactive, RGS4 inh inactive and MrgX1 ag inactive.
Screening CCN(CC(=O)Nc1ccccc1C(F)(F)F)C(=O)CSCc1ccc(C)cc1 returned MrgX1 PAM inactive, MrgX1 antagonist inactive, RGS4 pot inactive, RGS4 inh inactive and MrgX1 ag inactive.
`CC(C)(C)c1csc(NC(=O)c2ccncc2)n1` gave MrgX1 PAM inactive, MrgX1 antagonist -7.04*, RGS4 pot inactive, RGS4 inh inactive, MrgX1 ag inactive, MrgX1 ant reconf inactive, HEK293 Ca flux inactive, HEK293 Ca counter inactive and HEK293 Ca cntr2 inactive.
Screening O=C(CSc1nnc(-c2ccccc2Cl)o1)N1CCCCC1 returned MrgX1 PAM inactive, MrgX1 antagonist -4.86*, RGS4 pot inactive, RGS4 inh inactive, MrgX1 ag inactive, MrgX1 ant reconf inactive, HEK293 Ca flux inactive, HEK293 Ca counter inactive and HEK293 Ca cntr2 inactive.
Cc1sc2ncnc(N3CCC(C(=O)Nc4ccc(C#N)cc4)CC3)c2c1C was read as MrgX1 PAM inactive, MrgX1 antagonist -5.33*, RGS4 pot inactive, RGS4 inh inactive, MrgX1 ag inactive, MrgX1 ant reconf inactive, HEK293 Ca flux inactive, HEK293 Ca counter inactive and HEK293 Ca cntr2 inactive.
COc1cc(S(=O)(=O)N2CCCN(C)CC2)ccc1NC(C)=O was read as MrgX1 PAM inactive, MrgX1 antagonist inactive, RGS4 pot inactive, RGS4 inh inactive and MrgX1 ag inactive.
For NC(=O)c1csc(-c2ccncc2)n1 the results were MrgX1 PAM inactive, MrgX1 antagonist -5.65*, RGS4 pot inactive, RGS4 inh inactive, MrgX1 ag inactive, MrgX1 ant reconf inactive, HEK293 Ca flux inactive, HEK293 Ca counter inactive and HEK293 Ca cntr2 inactive.
